From ChEMBL document CHEMBL3421621, “SAR Studies of Diphenyl Cationic Trypanocides: Superior Activity of Phosphonium over Ammonium Salts” (ACS Med Chem Lett, 2015)

How the values were obtained:
[1] = tested on: Trypanosoma brucei brucei; test: Antitrypanosomal activity against wild type Trypanosoma brucei brucei s427 trypomastigotes assessed as cell viability after 48 hrs by alamar blue assay; format: functional, organism-based; settings: s427, 48 h
How it was run: (§1)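 Alamar blue viability assay run in parallel on T. b. brucei s427 wild type trypomastigotes, the TbAT1-KO strain (no functional P2 transporter) and the B48 strain (derived from TbAT1-KO, nonfunctional HAPT). EC50 values are the mean of three experiments ± SEM. Resistance factor is the EC50 against each resistant strain relative to wild type.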

[2] = tested on: Trypanosoma brucei brucei; test: Antitrypanosomal activity against AT1 knock out Trypanosoma brucei brucei assessed as cell viability after 48 hrs by alamar blue assay; format: functional, organism-based; how it was run: as §1
[3] = tested on: Trypanosoma brucei brucei; test: Resistance factor, ratio of EC50 for AT1 knock out Trypanosoma brucei brucei to EC50 for wild type Trypanosoma brucei brucei s427 trypomastigotes; format: functional
How it was run: (§2)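 AlamarBlue-based viability assay run in parallel on wild-type T. b. brucei s427 trypomastigotes and two resistant strains. TbAT1-KO lacks a functional P2 transporter and is diminazene-resistant. B48 is derived from TbAT1-KO and also lacks a functional high-affinity pentamidine transporter (HAPT). EC50 values are means of three experiments ± SEM. Each resistant-strain EC50 is divided by the wild-type EC50.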

[4] = tested on: Trypanosoma brucei brucei; test: Antitrypanosomal activity against Trypanosoma brucei brucei B48 with nonfunctional high affinity pentamidine transporter assessed as cell viability after 48 hrs by alamar blue assay; format: functional, organism-based; settings: B48, 48 h; how it was run: as §1
[5] = tested on: Trypanosoma brucei brucei; test: Resistance factor, ratio of EC50 for Trypanosoma brucei brucei B48 to EC50 for wild type Trypanosoma brucei brucei s427 trypomastigotes; format: functional; how it was run: as §2
[6] = Cytotoxicity against HEK293 cells after 16 hrs by alamar blue assay; format: cell-based; settings: human
[7] = Selectivity index, ratio of CC50 for HEK293 cells to EC50 for wild type Trypanosoma brucei brucei s427 trypomastigotes; format: toxicity, cell-based; settings: human; read-out: Ratio CC50/EC50
How it was run: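 Selectivity index = CC50 for HEK cells divided by EC50 against T. b. brucei s427 wild type.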

SMILES | EC50 [1] | EC50 [2] | Ratio EC50 [3] | EC50 [4] | Ratio EC50 [5] | CC50 at 16 h [6] | selectivity ratio [7]
CCCCCC[N+](CCCCCC)(CCCCCC)Cc1ccc(C(=O)c2ccccc2)cc1.[Br-] | 0.023 µM | 0.018 µM | 0.8 | 0.014 µM | 0.6 | 15.4 µM | 668
CCCC[N+](CCCC)(CCCC)Cc1ccc(Oc2ccc(C[N+](CCCC)(CCCC)CCCC)cc2)cc1.[Br-].[Br-] | 2.8 µM | 3.98 µM | 1.4 | 3 µM | 1.1 | > 300 µM | > 100
[Br-].[Br-].c1cc[n+](Cc2ccc(Oc3ccc(C[n+]4ccccc4)cc3)cc2)cc1 | 85 µM | > 100 µM | – | 72 µM | 0.8 | – | –
CCCC[N+](CCCC)(CCCC)Cc1ccc(C(=O)c2ccc(C[N+](CCCC)(CCCC)CCCC)cc2)cc1.[Br-].[Br-] | 11.5 µM | 16.7 µM | 1.4 | 14.1 µM | 1.2 | > 300 µM | > 26
CC[N+](CC)(CC)Cc1ccc(C(=O)c2ccc(C[N+](CC)(CC)CC)cc2)cc1 | > 100 µM | > 100 µM | – | > 100 µM | – | – | –
CCCCCC[N+](CCCCCC)(CCCCCC)Cc1ccc(Oc2ccc(C[N+](CCCCCC)(CCCCCC)CCCCCC)cc2)cc1.[Br-].[Br-] | 0.102 µM | 0.08 µM | 0.8 | 0.065 µM | 0.6 | 21.8 µM | 213
Cl.O=C(c1ccccc1)c1ccc(CN(Cc2ccccc2)Cc2ccccc2)cc1 | 11 µM | 10 µM | 0.9 | 8.3 µM | 0.7 | > 300 µM | > 27
O=C(c1ccc(C[n+]2cccc3ccccc32)cc1)c1ccc(C[n+]2cccc3ccccc32)cc1.[Br-].[Br-] | 45.4 µM | 35.2 µM | 0.8 | 30.9 µM | 0.7 | > 300 µM | > 6
N=C(N)c1ccc(/N=N/Nc2ccc(C(=N)N)cc2)cc1 [DIMINAZENE] | 0.323 µM | 0.738 µM | 2.3 | – | 3.1 | – | –
O=C(c1ccccc1)c1ccc(C[n+]2cccc3ccccc32)cc1 | > 100 µM | 68.5 µM | – | 81.5 µM | – | – | –
[Br-].[Br-].c1ccc2c(c1)ccc[n+]2Cc1ccc(Oc2ccc(C[n+]3cccc4ccccc43)cc2)cc1 | 11 µM | 10.2 µM | 0.9 | 9.7 µM | 0.9 | > 300 µM | > 27
O=C(c1ccc(C[n+]2ccccc2)cc1)c1ccc(C[n+]2ccccc2)cc1 | > 100 µM | > 100 µM | – | > 100 µM | – | – | –
N=C(N)c1ccc(OCCCCCOc2ccc(C(=N)N)cc2)cc1 [PENTAMIDINE] | 0.01 µM | 0.006 µM | 0.6 | 0.329 µM | 32.9 | – | –
CCCC[N+](CCCC)(CCCC)Cc1ccc(C(=O)c2ccccc2)cc1.[Br-] | 4.6 µM | 4.1 µM | 0.9 | 4.5 µM | 1 | > 300 µM | > 65
CC[N+](CC)(CC)Cc1ccc(Oc2ccc(C[N+](CC)(CC)CC)cc2)cc1 | > 100 µM | > 100 µM | – | > 100 µM | – | – | –
O=C(c1ccccc1)c1ccc(C[n+]2ccccc2)cc1 | > 100 µM | > 100 µM | – | > 100 µM | – | – | –
